From ChEMBL document CHEMBL1132173, “Novel derivatives of 2-pyridinemethylamine as selective, potent, and orally active agonists at 5-HT1A receptors” (J Med Chem, 1999) come the findings set out here.

Experiment [1] addresses T1, 5-hydroxytryptamine receptor 1A (Homo sapiens, UniProt P08908).
T1 sequence (P08908 whole entry): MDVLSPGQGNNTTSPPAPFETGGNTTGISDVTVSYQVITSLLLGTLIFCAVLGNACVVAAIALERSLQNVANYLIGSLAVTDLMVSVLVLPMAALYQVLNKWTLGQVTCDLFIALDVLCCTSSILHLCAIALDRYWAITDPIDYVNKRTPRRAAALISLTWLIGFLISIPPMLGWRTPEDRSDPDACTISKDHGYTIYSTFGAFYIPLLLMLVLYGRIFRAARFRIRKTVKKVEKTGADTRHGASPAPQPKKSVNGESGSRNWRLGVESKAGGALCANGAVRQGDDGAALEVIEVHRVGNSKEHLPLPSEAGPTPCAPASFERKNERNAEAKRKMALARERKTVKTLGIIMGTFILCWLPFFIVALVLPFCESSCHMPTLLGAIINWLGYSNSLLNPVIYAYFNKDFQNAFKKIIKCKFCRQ
Put plainly: In vitro effective concentration required to inhibit forskolin-stimulated cAMP levels in HA7 cells expressing human 5-HT1A receptor. It is filed as functional, cell-based. In outline:
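HeLa HA7 cells stably expressing human 5-HT1A, at 80–90% confluency, antibiotic-free for 24 h. Preincubated 10 min at RT in DMEM/10 mM Hepes, then drug at 0.1 nM–100 µM with 100 µM forskolin and 100 µM IBMX for 10 min at RT. Stopped with 0.1 N HCl; cAMP by radioimmunoassay as % of forskolin control; pEC50.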

Experiment [2] deals with T2, 5-hydroxytryptamine receptor 1A (Rattus norvegicus, UniProt P19327).
T2 sequence (P19327 whole entry): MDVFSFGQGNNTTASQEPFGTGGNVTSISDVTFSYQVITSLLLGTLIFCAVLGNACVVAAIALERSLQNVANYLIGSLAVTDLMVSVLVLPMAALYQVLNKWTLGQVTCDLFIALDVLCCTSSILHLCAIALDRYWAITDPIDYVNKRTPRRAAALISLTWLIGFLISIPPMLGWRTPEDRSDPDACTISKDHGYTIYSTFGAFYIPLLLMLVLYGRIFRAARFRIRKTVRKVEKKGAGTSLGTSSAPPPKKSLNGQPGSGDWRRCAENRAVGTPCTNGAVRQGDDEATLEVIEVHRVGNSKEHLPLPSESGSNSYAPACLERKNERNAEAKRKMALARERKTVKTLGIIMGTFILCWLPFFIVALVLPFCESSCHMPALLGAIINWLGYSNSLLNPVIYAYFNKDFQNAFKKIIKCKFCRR
Put plainly: Binding affinity towards 5-hydroxytryptamine 1A receptor in rat cortex using [3H]8-OH-DPAT as a radioligand. The essentials: (§1)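 Rat tissue membranes, competition against radioligand at 23 °C. Nonspecific binding: 5-HT for 5-HT1A (30 min), (+)-butaclamol for D2 (60 min), phentolamine for α1 (30 min). Tris HCl 50 mM pH 7.4 buffers. Filtration through glass-fibre filters, then scintillation counting. Run in triplicate; IC50 by nonlinear regression; Ki by Cheng–Prusoff; mean pKi of three determinations.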

Experiment [3] deals with T3, Adrenergic receptor alpha-1 (Rattus norvegicus, UniProt P15823+P23944+P43140).
T3 sequence (P15823 whole entry): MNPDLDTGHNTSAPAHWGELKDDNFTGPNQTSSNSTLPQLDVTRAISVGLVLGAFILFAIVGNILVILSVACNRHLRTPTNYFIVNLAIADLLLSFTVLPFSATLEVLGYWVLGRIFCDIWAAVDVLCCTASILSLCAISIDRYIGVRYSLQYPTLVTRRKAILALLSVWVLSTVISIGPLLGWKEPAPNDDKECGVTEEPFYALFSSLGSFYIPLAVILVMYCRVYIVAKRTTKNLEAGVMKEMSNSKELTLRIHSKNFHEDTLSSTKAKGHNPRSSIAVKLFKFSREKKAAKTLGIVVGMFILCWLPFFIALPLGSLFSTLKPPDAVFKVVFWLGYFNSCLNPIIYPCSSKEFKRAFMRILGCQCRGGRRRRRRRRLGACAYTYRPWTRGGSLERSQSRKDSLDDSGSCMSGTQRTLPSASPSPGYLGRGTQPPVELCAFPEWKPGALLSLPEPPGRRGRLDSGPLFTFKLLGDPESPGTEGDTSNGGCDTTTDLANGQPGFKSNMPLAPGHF
T3 sequence (P23944 whole entry): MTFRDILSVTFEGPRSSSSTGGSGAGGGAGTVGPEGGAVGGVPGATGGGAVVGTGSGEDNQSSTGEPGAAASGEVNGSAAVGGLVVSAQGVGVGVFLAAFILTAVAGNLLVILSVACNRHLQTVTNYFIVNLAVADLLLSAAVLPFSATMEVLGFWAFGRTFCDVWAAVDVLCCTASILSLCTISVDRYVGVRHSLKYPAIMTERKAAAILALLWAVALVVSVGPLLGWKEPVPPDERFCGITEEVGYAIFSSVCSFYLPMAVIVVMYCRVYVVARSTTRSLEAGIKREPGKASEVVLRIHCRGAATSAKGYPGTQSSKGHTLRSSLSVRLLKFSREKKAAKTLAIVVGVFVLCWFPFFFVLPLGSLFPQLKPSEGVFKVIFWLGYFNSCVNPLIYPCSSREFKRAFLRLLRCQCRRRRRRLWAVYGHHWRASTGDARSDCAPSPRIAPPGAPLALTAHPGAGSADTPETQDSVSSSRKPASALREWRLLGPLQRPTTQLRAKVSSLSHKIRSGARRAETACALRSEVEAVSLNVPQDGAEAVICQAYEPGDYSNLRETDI
T3 sequence (P43140 whole entry): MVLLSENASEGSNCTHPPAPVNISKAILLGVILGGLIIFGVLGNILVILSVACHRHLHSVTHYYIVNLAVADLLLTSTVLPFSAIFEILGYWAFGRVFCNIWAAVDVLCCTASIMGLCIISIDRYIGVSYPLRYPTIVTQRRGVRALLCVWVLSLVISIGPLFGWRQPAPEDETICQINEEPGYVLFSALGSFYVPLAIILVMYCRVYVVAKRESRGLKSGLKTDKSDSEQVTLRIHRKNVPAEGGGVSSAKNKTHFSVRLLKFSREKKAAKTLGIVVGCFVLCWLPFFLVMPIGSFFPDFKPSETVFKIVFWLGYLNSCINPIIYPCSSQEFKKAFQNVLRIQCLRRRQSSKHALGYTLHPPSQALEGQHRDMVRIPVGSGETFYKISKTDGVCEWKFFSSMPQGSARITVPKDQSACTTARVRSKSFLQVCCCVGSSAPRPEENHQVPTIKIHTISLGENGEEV
Put plainly: Binding affinity towards Alpha-1 adrenergic receptor using prazosin as a radioligand in rat cortex. The essentials:
as §1

In another experiment the target is D(2) dopamine receptor (Rattus norvegicus, UniProt P61169). Put plainly: Binding affinity towards Dopamine receptor D2 in rat striatum using YM-09151-2 as a radioligand. It is filed as tissue-based. In outline: as §1
D(2) dopamine receptor, sequence (P61169 whole entry): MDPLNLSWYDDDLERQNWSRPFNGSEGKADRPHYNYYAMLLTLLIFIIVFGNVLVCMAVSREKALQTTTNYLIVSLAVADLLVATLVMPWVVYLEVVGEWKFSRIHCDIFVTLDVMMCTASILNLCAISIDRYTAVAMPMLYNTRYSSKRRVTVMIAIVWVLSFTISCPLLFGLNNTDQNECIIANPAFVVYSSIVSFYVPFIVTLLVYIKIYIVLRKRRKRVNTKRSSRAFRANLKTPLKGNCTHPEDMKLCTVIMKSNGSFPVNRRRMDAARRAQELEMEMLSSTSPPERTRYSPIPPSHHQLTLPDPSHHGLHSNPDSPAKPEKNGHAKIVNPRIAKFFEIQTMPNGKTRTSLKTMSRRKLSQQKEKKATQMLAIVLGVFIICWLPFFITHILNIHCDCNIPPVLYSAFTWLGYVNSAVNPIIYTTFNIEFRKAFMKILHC
For experiment [4], the system named is Rattus norvegicus. Put plainly: Effective intraperitoneal dose in vivo in rat after 15 mins to induce lower lip retraction. It is filed as functional. The settings on record: ip, 0.25 h. In outline: (§2)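 Observed in 10 min windows centred 15 and 60 min post-dose, 10 s each minute, scoring lower lip retraction present or absent (0–10).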
Experiment [5] deals with Rattus norvegicus. Put plainly: Effective intraperitoneal dose in vivo in rat after 60 mins to induce lower lip retraction. It is filed as functional. Particulars: ip, 1 h. The essentials: as §2
Experiment [6] concerns Rattus norvegicus. Put plainly: Induction of lower lip retraction in rat 60 min after administration, effective peroral dose determined in vivo. It is filed as functional. The settings on record: po, 1 h. The essentials: as §2

On to `O=C(c1ccc(Cl)c(Cl)c1)N1CCC(F)(CNCc2cccc(-c3cccs3)n2)CC1`, for which, in experiment [1], the EC50 was 12 nM. Further, the results for the Ki (in experiment [2]; on D(2) dopamine receptor) were 1.23 nM and 457 nM, respectively. Besides, the “Log Ki” value in experiment [3] is on record as -6.72. Also, the ED50 in the experiment with Rattus norvegicus [4] turned out to be 0.32 mg/kg; in the experiment with Rattus norvegicus [5], 0.32 mg/kg; in the experiment on Rattus norvegicus [6], 1.3 mg/kg.
On to `Cc1ccc(C(=O)N2CCC(F)(CNCc3cccc(N(C)C)n3)CC2)cc1Cl`, for which a half-maximal response in experiment [1] (EC50) required 5.75 nM. The Ki in experiment [2] was 0.269 nM; on D(2) dopamine receptor it was 129 nM. In experiment [3], the “Log Ki” value was -6.86. Also, the ED50 is 0.08 mg/kg in the experiment on Rattus norvegicus [4], 0.08 mg/kg in the experiment on Rattus norvegicus [5] and 0.32 mg/kg with Rattus norvegicus [6].
Take `Cc1cc(CNCC2(F)CCN(C(=O)c3ccc(F)c(Cl)c3)CC2)nc(N(C)C)c1`: in experiment [1], the EC50 is 33.1 nM. Further, affinity in experiment [2] was put at a Ki of 0.562 nM. Moreover, the values for the ED50 in the experiment on Rattus norvegicus [4] and in the experiment with Rattus norvegicus [6] were 0.32 mg/kg and 0.89 mg/kg, respectively.
In the case of `Cc1ccc(CNCC2(F)CCN(C(=O)c3ccc(F)c(Cl)c3)CC2)nc1-n1cccn1`, the EC50 in experiment [1] is 14.8 nM. In experiment [2], this compound showed a Ki of 0.447 nM. Also, the median effective dose (ED50) in the experiment with Rattus norvegicus [4] amounted to 0.32 mg/kg; in the experiment on Rattus norvegicus [6] it was 1.3 mg/kg.
In experiment [1], `Cc1ccc(CNCC2(F)CCN(C(=O)c3ccc(F)c(Cl)c3)CC2)nc1-c1cc[nH]n1` gave an EC50 of 2.75 nM. The compound further had a Ki in experiment [2] of 2.19 nM. The ED50 in the experiment with Rattus norvegicus [4] turned out to be 0.32 mg/kg; in the experiment on Rattus norvegicus [6], 0.89 mg/kg.
On to `CN(C)c1cccc(CNCC2(F)CCN(C(=O)c3cccc(Cl)c3)CC2)n1`, for which, in experiment [1], the EC50 is 10 nM. The Ki in experiment [2] was 0.0977 nM; on D(2) dopamine receptor it was 617 nM. For the same compound, the “Log Ki” value in experiment [3] is on record as -6.81. In addition, the ED50 in the experiment with Rattus norvegicus [4] was found to be 0.08 mg/kg; with Rattus norvegicus [5] it was 0.11 mg/kg; in the experiment with Rattus norvegicus [6], 0.32 mg/kg.
As for `CNc1cccc(CNCC2(F)CCN(C(=O)c3ccc(Cl)c(Cl)c3)CC2)n1`, in experiment [1], the EC50 is 6.61 nM. In experiment [3], the “Log Ki” value is reported as -6.92. Besides, the ED50 with Rattus norvegicus [4] was determined as 0.11 mg/kg; in the experiment with Rattus norvegicus [5] it was 0.23 mg/kg; with Rattus norvegicus [6], 0.32 mg/kg.
Turning to `O=C(c1ccc(F)c(Cl)c1)N1CCC(F)(CNCc2cccc(-n3cccn3)n2)CC1`, in experiment [1], the response was half-maximal at 12.3 nM (EC50). Besides, the Ki in experiment [2] is 0.49 nM. Further, the results for the ED50 in the experiment on Rattus norvegicus [4] and in the experiment on Rattus norvegicus [6] were 0.32 mg/kg and 1.3 mg/kg, respectively.
For the compound `O=C(c1ccc(Cl)c(Cl)c1)N1CCC(F)(CNCc2cccc(-c3cnco3)n2)CC1`, in experiment [1], the EC50 is 8.91 nM. Also, the Ki is 0.468 nM in experiment [2] and 2240 nM at D(2) dopamine receptor. The “Log Ki” value in experiment [3] was -5.9. In addition, the ED50 in the experiment on Rattus norvegicus [4] worked out at 0.32 mg/kg; with Rattus norvegicus [5], 0.32 mg/kg; with Rattus norvegicus [6], 1.3 mg/kg.
The compound `O=C(c1ccc(Cl)c(Cl)c1)N1CCC(F)(CNCc2cccc(N3CCC3)n2)CC1` had an EC50 in experiment [1] of 10.7 nM. In addition, the Ki in experiment [2] was 0.2 nM; at D(2) dopamine receptor it was 309 nM. The “Log Ki” value in experiment [3] is reported as -6.35. Moreover, the ED50 in the experiment with Rattus norvegicus [4] was found to be 0.32 mg/kg; in the experiment on Rattus norvegicus [5], 0.45 mg/kg; in the experiment with Rattus norvegicus [6] it was 0.45 mg/kg.
`Cc1ccc(N(C)C)nc1CNCC1(F)CCN(C(=O)c2ccc(F)c(Cl)c2)CC1`: the EC50 in experiment [1] was 47.9 nM. In addition, the Ki in experiment [2] is 0.468 nM. Besides, the figures for the ED50 in the experiment on Rattus norvegicus [4] and with Rattus norvegicus [6] were 0.63 mg/kg and 1.3 mg/kg, respectively.
In experiment [1], `O=C(c1ccc(Cl)c(Cl)c1)N1CCC(F)(CNCc2cccc(-c3nccs3)n2)CC1` showed an EC50 of 22.9 nM. The results for the Ki (in experiment [2]; at D(2) dopamine receptor) were 0.794 nM and 3390 nM, respectively. In experiment [3], the “Log Ki” value was -6.26. Further, the ED50 was 0.45 mg/kg in the experiment on Rattus norvegicus [4], 0.89 mg/kg in the experiment on Rattus norvegicus [5] and 1.3 mg/kg with Rattus norvegicus [6].
Turning to `CN(C)c1cccc(CNCC2(F)CCN(C(=O)c3ccc(Cl)c(Cl)c3)CC2)n1`, in experiment [1], the response was half-maximal at 2.95 nM (EC50). Further, the “Log Ki” value in experiment [3] is listed as -6.76. The figures for the ED50 in the experiment on Rattus norvegicus [4], in the experiment on Rattus norvegicus [5] and in the experiment on Rattus norvegicus [6] were 0.62 mg/kg, 0.45 mg/kg and 0.32 mg/kg, respectively.
